Test results taken from ChEMBL document CHEMBL4513216, “Probing the Open Global Health Chemical Diversity Library for Multistage-Active Starting Points for Next-Generation Antimalarials” (ACS Infect Dis, 2020).

Experiment: Toxicity liver stage against HepG2, at 10uM
Assay type: cell-based
Design: test concentration 10 uM, cell line HepG2-A16-CD81EGFP
Conditions: human, HepG2-A16-CD81EGFP cells; read-out: INHIBITION
In short: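 Uninfected HepG2-A16-CD81EGFP cells, 3 × 10^3 per well, 1536-well, plated on prespotted compound at 10 μM final, parasite-free screening media added to match infected plates; puromycin 10 μM positive, DMSO 0.5% negative; run in parallel with 48 h PbLuc assay at 37 °C, 5% CO2; viability by CellTiter-Glo luminescence, normalized to controls.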

Structure (SMILES) | cytotoxicity at 10 µM [%]
Cc1nc(N2CCCC2)ncc1C(=O)Nc1ccc(Br)cc1 | -1.85
Cc1cccc(C2CCCCCN2Cc2cn(C)nc2C)c1 (configuration not stated) | -1.17
CCS(=O)(=O)N1CC(=O)N(CCOc2ccccc2)CC(O)C1 (configuration not stated) | -0.739
CC(=O)c1cn(CCC(=O)NCCCC(=O)O)c2ccccc12 | -1.63
CSc1c(CC(=O)O)n(C)c2ccccc12 | 3.79
COCCc1nnc(NC(=O)CCCc2ccccc2)o1 | -4.34
COc1ccc(S(=O)(=O)NCC(C)(O)c2cccs2)cc1Cl (configuration not stated) | -11.5
CCSc1ccccc1C(=O)N1CC2(COC(C)(C)OC2)C1 | -3.45
Cc1noc(C)c1CN1CCCC2(C1)CN(c1nncs1)CCO2 (configuration not stated) | 0.922
COc1cc(C(=O)NCCCO)cc2occc12 | 5.47
Cn1cc(CN2CCc3nc4ccccc4c(=O)n3CC2)cn1 | -1.57
Cc1noc(C)c1-c1nc(C2CCCN(C(=O)CCN)C2)ccc1CO (configuration not stated) | -2.53
O=C(NCc1ccco1)c1cc[n+]([O-])cc1 | 3.33
Cc1c(CCC(=O)N2CCOC(c3cnccn3)C2)cnn1C (configuration not stated) | -1.87
CO[C@@H]1CCC[C@@H](N(C)C(=O)c2cc(F)ccc2F)[C@H]1O | -5.38
O=C(Nc1ccc(Cl)cn1)c1cncc(C2CCNCC2)n1 | -13.5
Cc1ccncc1NS(=O)(=O)c1ccc(Cl)s1 | 0.405
COCCOc1cccc(CNCc2ccc(-n3cncn3)nc2)c1 | -11.8
Cc1ccc(F)c(N2CCCC(NS(=O)(=O)CCCF)C2=O)c1 (configuration not stated) | -3.14
COCCN(Cc1coc(-c2ccc(OC)cc2)n1)C1CC1 | 2.1
CC(=O)N1CC(C)CN(C(=O)c2cccnc2C)c2ccccc21 (configuration not stated) | 6.45

Structure (SMILES) | cytotoxicity at 10 µM [%]
Cc1nc(-c2nnc[nH]2)sc1C(=O)N1CCCC1CC(C)(C)C (configuration not stated) | 12.1
CCc1ncc2c(n1)CN(CC(=O)N1CCc3sccc3C1)CC2 | 4.83
CN(Cc1ccc(Cl)cc1)S(=O)(=O)N(C)Cc1cnn(C)c1 | 16.5
Cn1c(NC(=O)CCS(=O)(=O)C2CCCC2)nc2cc(Cl)ccc21 | 7.42
N#Cc1ccc(CSCCN2CCOCC2)cc1 | 4.2
COc1ccccc1C1(CNc2nnc(C)c(C)c2C#N)CCOCC1 | 6.77
COC(=O)[C@H](C)NC(=O)COc1nn(C)c2nc(C)cc(C)c12 | -2.53
Cc1noc(CN(Cc2cccc(C#N)c2)Cc2ccco2)n1 | 0.554
Cc1ccc(C(=O)N(C)CCOc2ccccc2F)c(=O)[nH]1 | -136
COc1ccc2c(c1)CCCN(C(C)C(=O)NC(C)C)C2 (configuration not stated) | 9.56
CN(C)C(=O)CCNC(=O)Nc1cccc(Cl)c1-n1cccn1 | 0.399
O=C(CCc1ccc(Br)cc1)NCc1nnc[nH]1 | 0.163
Cc1ccc(NCCCNC(=O)NCC2CCS(=O)(=O)C2)nc1 (configuration not stated) | 17.2
COc1cccc(C2(NC(=O)CCNC(C)=O)CC2)c1 | 1.6
Cc1nc(C)c(CC(=O)N2CCN(CC(C)C)CC2)c(=O)[nH]1 | -12.3
O=C(NCc1cc(Br)cs1)Nc1cn[nH]c1 | 5.85
CNC(=O)NCC(CO)Cc1cccc(OC(F)(F)F)c1 (configuration not stated) | -1.28
Cn1cc(C(C)(O)CNc2ccccn2)cn1 (configuration not stated) | -43.6
O=C(O)c1ccn(-c2ccccc2NS(=O)(=O)c2ccccc2)n1 | 23
CC(C)(C)OC(=O)NC(C)(C)c1noc(CN2CCCCC2)n1 | 7.57
O=C(c1cnn(-c2ccccc2F)c1)N1CCN(CCO)CC1 | -8.18

Structure (SMILES) | cytotoxicity at 10 µM [%]
CCN1CCN(c2ccc(F)cc2C(C)NCc2noc(C)n2)CC1 (configuration not stated) | 1.8
CC(OCC(F)(F)F)C(=O)N1CCN(S(C)(=O)=O)CC1 (configuration not stated) | -1.33
CCC(CC)c1cc(C(=O)N2CCCC(n3cncn3)C2)on1 (configuration not stated) | -13.1
O=c1cc(Cn2ccnc2)nc2n1CCCN(S(=O)(=O)C1CC1)C2 | 7.95
CN(C)C(=O)N1CCN(C(=O)Nc2nc(-c3ccccc3)ns2)CC1 | -136
CC(C)n1ccnc1Cn1ccc2ncccc2c1=O | -4.65
CSc1ccc(-c2nc(CN3CCC(C(N)=O)CC3)c(C)o2)cc1 | 4.58
Cc1[nH]nc(CCC(=O)N2CCc3c(nc[nH]c3=O)C2)c1C | 3.63
Cc1cccc(OCC2CCCN(C(=O)CCn3ccccc3=O)C2)c1 (configuration not stated) | -0.987
NC(=O)C1CCN(C(C(=O)O)c2ccc(Cl)c(C(F)(F)F)c2)CC1 (configuration not stated) | -107
O=C(O)[C@@H]1CN(Cc2c[nH]c(CC3CCCC3)n2)C[C@H]1c1ccncc1 | 1.08
O=C1CC2(CCN(C(=O)Cc3cc4c(cc3Cl)OCCO4)C2)C(=O)N1 (configuration not stated) | 12.7
COc1ccccc1OC1CCN(C(=O)CCCn2ccnc2)CC1 | -183
Cc1nc[nH]c1CN(Cc1ccccc1)Cc1nccs1 | 2.14
CCCc1nc(C(=O)N2CCCn3nc(CCC(=O)O)cc3C2)cs1 | -9.84
O=C(CCc1cccnc1)N(Cc1ccsc1)CC1CCCO1 (configuration not stated) | -11.5
CN(CCO)C[C@@H]1CN(C(=O)c2c(F)cccc2Cl)C[C@@H]1CO | -9
Cc1cc(NCc2cc3n(n2)CCCN(S(C)(=O)=O)C3)ncn1 | -14.3
CN(C)c1ncccc1CNC(=O)NCc1ccc(Cl)s1 | 9.21
CS(=O)(=O)c1ccc(C(=O)N2CCCC(n3ccnc3)C2)cc1 (configuration not stated) | -19.4
CC(C)(O)CN1CCN(C(=O)c2cccc(CC#N)c2)CC1 | -13.4

Structure (SMILES) | cytotoxicity at 10 µM [%]
c1csc(-c2noc(CCCN3CCCC3Cn3cncn3)n2)c1 (configuration not stated) | -24.2
CN(C)c1ncccc1CNS(=O)(=O)c1cc(F)cc(F)c1 | -14
Cc1nn(Cc2ccccc2)c(C)c1CNC1CCc2ncnn2C1 (configuration not stated) | -1.04
CCN1CC(C(=O)NCc2cccnc2-n2cccn2)CC1=O (configuration not stated) | 0.796
Cc1nnc(C2Cc3ccccc3CN2Cc2nc(C(C)C)no2)o1 (configuration not stated) | -22
Cn1cnnc1C1CCCN(C(=O)c2cc(Cl)c(Cl)n2C)C1 (configuration not stated) | -4.9
CC(c1nc(C2CC2)no1)N1CCN(Cc2cccc(F)c2F)CC1 (configuration not stated) | -4.93
O=C(c1cccc2c1OCCO2)N1CCCC(n2ccnc2)C1 (configuration not stated) | -6.92
Cc1cc(N2CCN(Cc3cn(C)nc3C)CC2)cc(C2CCCN2)n1 (configuration not stated) | 0.525
CNC(=O)C1Cn2ccnc2C2(CCN(C(=O)CC3CCCC3)CC2)O1 (configuration not stated) | -145
Cc1noc(C)c1CN1C[C@@H]2C[C@@H](C)O[C@@H]2C1 | 4.06
O=C(c1ccncn1)N1CCC[C@]2(C[C@H](Oc3ncccc3F)CO2)C1 | -0.588
CNC(=O)[C@H]1C[C@@H]2CN(S(=O)(=O)c3ccc(C)cc3)C[C@@H]2N1C | -2.19
CC1c2ncc(CNC(=O)C3CC3)n2CCN1Cc1ccsc1 (configuration not stated) | 1.06
Cc1cccc(-c2nnn3c2COC(CNCc2nccs2)C3)c1 (configuration not stated) | 4.51
Cc1ccc(C(=O)N2C[C@H]3CCC[C@@]3(COc3ccccn3)C2)nc1 | -2.23
O=C([C@@H]1COC[C@H]2CN(c3ccncn3)C[C@H]21)N1CCCC1 | -133
CNC(=O)c1nc2c(s1)CCN(C(=O)c1cccnc1)CC2 | 6
Cc1cccc(CN2CCc3ncnc(N4CCOCC4)c3CC2)n1 | -4.95
